From ChEMBL document CHEMBL1140208, “Selectivity and mechanism of action of a growth factor receptor-bound protein 2 SRC homology 2 domain binding antagonist” (J Med Chem, 2008)
Calls of active or inactive are those of the source. No cut-off for these calls is given here.

Tests used:
[1] = Selectivity ratio for streptavidin-coupled biotin-labeled Shc-SH2 to streptavidin-coupled biotin-labeled Grb2-SH2
In short: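 Ratio of Shc-SH2 to Grb2-SH2 steady-state affinities, both measured by SPR on Neutravidin-captured biotinylated SH2 domains (Biacore T100, 25°C, PBS pH 7.4, inhibitors 1.25–1500 nM, 1:1 fit).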

[2] = biological target: Serine/threonine-protein kinase PAK 1 (Homo sapiens) (UniProt Q13153); assay: Inhibition of HGF-stimulated PAK1 activation in human PC3M cells at 1 uM after 16 hrs by immunoblot analysis; type: cell-based
In short: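 PC3M cells serum-deprived and treated 16 h with 1 μM compound or left untreated, then stimulated briefly with HGF (50 ng/mL) for various times. Lysates probed by immunoblot with anti-phospho-PAK1; anti-PAK1 served as loading control.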

[3] = biological target: Serine/threonine-protein kinase PAK 1 (Homo sapiens) (UniProt Q13153); assay: Decrease in HGF-stimulated PAK1 nuclear translocation in human PC3M cells at 1 uM after 16 hrs by immunoblot analysis; type: cell-based
In short: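 PC3M cells treated with compound for 16 h; nuclear extracts prepared with high-salt buffer. PAK1 detected by SDS-PAGE and anti-PAK1 immunoblot, with anti-CREB immunoblot alongside.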

[4] = test system: PC-3M; assay: Inhibition of HGF-induced human PC3M cell migration assessed as reduction in actin bundle reorganization and membrane extension at 1 uM after 6 hrs by DAPI staining; type: functional, cell-based
In short: (§1)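 Cells in chamber slides serum-deprived ± 1 μM compound for 24 h, monolayer scratched with pipet tip, then incubated ± HGF 50 ng/ml (6 h) before fixation and permeabilization. Blocked with 5% BSA, stained overnight at 4°C with Alexa488-phalloidin for F-actin, nuclei counterstained with DAPI; lamellipodia at wound edge imaged by epifluorescence videomicroscopy.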

[5] = test system: MDCK; assay: Inhibition of HGF-induced MDCK cell migration assessed as reduction in actin bundle reorganization and membrane extension at 1 uM after 6 hrs by DAPI staining; type: functional, cell-based; details: Canis lupus familiaris; in short: as §1
[6] = test system: PC-3M; assay: (§2) Antimotility activity in human PC3M cells assessed as inhibition of HGF-stimulated cell migration after 24 hrs by Boyden chamber assay; type: functional, cell-based
In short: (§3)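 PC3M cells pretreated with compound 24 h, seeded 200,000 per modified Boyden chamber; migration stimulated with recombinant human HGF 50 ng/ml. Migrated cells counted by light microscopy in four fields (1 × 1.4 mm) per well, triplicate wells per condition; expressed as percent maximum, mean ± standard deviation; dose-response analysis.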

[7] = biological target: Growth factor receptor-bound protein 2 (Homo sapiens) (UniProt P62993); assay: Binding affinity to human recombinant HGF-stimulated Grb2-SH2 in human SK-LMS1 cells at 3 uM by immunoblot analysis; type: cell-based
In short: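 SK-LMS-1 cells serum-deprived 16 h, stimulated with recombinant human HGF 25 ng/ml for 20 min, lysed in cold non-ionic detergent buffer. Biotinylated ligand (3 μM) added to lysate, 1 h on ice; streptavidin beads added, 1 h at 4°C. Beads washed five times with lysis buffer at 150–500 mM NaCl; bound Grb2 detected by SDS-PAGE and anti-Grb2 immunoblot.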

[8] = as §2; type: functional, cell-based; details: PC-3M; in short: as §3
[9] = biological target: Growth factor receptor-bound protein 2 (Homo sapiens) (UniProt P62993); assay: Binding affinity to human recombinant HGF-stimulated Grb2-SH3 in human SK-LMS1 cells assessed as presence of associated protein Nck1 at 3 uM by immunoblot analysis; type: cell-based
[10] = biological target: Growth factor receptor-bound protein 2 (Homo sapiens) (UniProt P62993); assay: Binding affinity to human recombinant HGF-stimulated Grb2-SH3 in human SK-LMS1 cells assessed as presence of associated protein Nck2 at 3 uM by immunoblot analysis; type: cell-based
[11] = biological target: Growth factor receptor-bound protein 2 (Homo sapiens) (UniProt P62993); assay: Binding affinity to human recombinant HGF-stimulated Grb2-SH3 in human SK-LMS1 cells assessed as presence of associated protein Gab1 at 3 uM by immunoblot analysis; type: cell-based
[12] = biological target: Growth factor receptor-bound protein 2 (Homo sapiens) (UniProt P62993); assay: Binding affinity to human recombinant HGF-stimulated Grb2-SH3 in human SK-LMS1 cells assessed as presence of associated protein Sos1 at 3 uM by immunoblot analysis; type: cell-based

Chain of Growth factor receptor-bound protein 2 (Homo sapiens) (P62993 whole entry, looked up): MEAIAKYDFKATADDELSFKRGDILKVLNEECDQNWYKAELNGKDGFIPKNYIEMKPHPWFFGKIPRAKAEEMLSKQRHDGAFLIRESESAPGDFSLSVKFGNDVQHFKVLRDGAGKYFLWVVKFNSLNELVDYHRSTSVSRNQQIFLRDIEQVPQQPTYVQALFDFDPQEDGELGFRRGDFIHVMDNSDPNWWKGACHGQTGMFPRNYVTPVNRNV
Chain of Serine/threonine-protein kinase PAK 1 (Homo sapiens) (Q13153 whole entry): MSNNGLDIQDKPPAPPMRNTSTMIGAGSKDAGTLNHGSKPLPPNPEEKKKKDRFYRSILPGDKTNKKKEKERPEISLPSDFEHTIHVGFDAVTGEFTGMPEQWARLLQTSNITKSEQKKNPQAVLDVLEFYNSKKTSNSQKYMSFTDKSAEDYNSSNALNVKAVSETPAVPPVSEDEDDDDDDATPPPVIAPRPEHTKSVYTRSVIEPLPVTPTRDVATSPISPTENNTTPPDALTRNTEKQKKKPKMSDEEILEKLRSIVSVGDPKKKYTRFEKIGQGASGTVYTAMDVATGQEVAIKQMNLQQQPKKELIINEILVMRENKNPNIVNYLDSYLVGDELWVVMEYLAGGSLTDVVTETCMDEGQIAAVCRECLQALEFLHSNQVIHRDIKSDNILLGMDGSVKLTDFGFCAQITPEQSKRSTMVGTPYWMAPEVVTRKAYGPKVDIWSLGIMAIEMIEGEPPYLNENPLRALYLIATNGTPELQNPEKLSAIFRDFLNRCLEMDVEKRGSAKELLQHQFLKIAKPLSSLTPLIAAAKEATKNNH

## NC(=O)C[C@H](NC(=O)C1(NC(=O)[C@H](Cc2ccc(C(C(=O)O)C(=O)O)cc2)NC(=O)C(=O)O)CCCCC1)C(=O)NCCCc1cccc2ccccc12
[1]
  Ratio: 65
[2]
  Activity: Active
[3]
  Activity: Active
[4]
  Activity: Active
[5]
  Activity: Active

## NC(=O)C[C@H](NC(=O)C1(NC(=O)[C@H](Cc2ccc(O)cc2)NC(=O)C(=O)O)CCCCC1)C(=O)NCCCc1cccc2c(OC(=O)CCCCCNC(=O)CCCC[C@@H]3SC[C@@H]4NC(=O)N[C@@H]43)cccc12
[6]
  Activity: inactive
[7]
  Activity: inactive

## NC(=O)C[C@H](NC(=O)C1(NC(=O)[C@H](Cc2ccc(C(C(=O)O)C(=O)O)cc2)NC(=O)C(=O)O)CCCCC1)C(=O)NCCCc1cccc2c(O)cccc12
[1]
  Ratio: 101

## NC(=O)C[C@H](NC(=O)C1(NC(=O)[C@H](Cc2ccc(C(C(=O)O)C(=O)O)cc2)NC(=O)C(=O)O)CCCCC1)C(=O)NCCCc1cccc2c(OC(=O)CCCCCNC(=O)CCCC[C@@H]3SC[C@@H]4NC(=O)N[C@@H]43)cccc12
[8]
  IC50: 14 nM
[7]
  Activity: Active
[9]
  Activity: Active
[10]
  Activity: Active
[11]
  Activity: Active
[12]
  Activity: Active
